The source made the active and inactive calls. No cut-off for these calls is given here.
Experiments:
[1] = target: T1, Toll-like receptor 9 (Homo sapiens) (UniProt Q9NR96); experiment: Inhibition of TLR9-mediated indoleamine 2,3-dioxygenase activation in CpGA-stimulated human PBMC assessed as decrease in kynurenine to tryptophan level at 100 uM after 20 hrs by ELISA
T1 sequence (whole entry): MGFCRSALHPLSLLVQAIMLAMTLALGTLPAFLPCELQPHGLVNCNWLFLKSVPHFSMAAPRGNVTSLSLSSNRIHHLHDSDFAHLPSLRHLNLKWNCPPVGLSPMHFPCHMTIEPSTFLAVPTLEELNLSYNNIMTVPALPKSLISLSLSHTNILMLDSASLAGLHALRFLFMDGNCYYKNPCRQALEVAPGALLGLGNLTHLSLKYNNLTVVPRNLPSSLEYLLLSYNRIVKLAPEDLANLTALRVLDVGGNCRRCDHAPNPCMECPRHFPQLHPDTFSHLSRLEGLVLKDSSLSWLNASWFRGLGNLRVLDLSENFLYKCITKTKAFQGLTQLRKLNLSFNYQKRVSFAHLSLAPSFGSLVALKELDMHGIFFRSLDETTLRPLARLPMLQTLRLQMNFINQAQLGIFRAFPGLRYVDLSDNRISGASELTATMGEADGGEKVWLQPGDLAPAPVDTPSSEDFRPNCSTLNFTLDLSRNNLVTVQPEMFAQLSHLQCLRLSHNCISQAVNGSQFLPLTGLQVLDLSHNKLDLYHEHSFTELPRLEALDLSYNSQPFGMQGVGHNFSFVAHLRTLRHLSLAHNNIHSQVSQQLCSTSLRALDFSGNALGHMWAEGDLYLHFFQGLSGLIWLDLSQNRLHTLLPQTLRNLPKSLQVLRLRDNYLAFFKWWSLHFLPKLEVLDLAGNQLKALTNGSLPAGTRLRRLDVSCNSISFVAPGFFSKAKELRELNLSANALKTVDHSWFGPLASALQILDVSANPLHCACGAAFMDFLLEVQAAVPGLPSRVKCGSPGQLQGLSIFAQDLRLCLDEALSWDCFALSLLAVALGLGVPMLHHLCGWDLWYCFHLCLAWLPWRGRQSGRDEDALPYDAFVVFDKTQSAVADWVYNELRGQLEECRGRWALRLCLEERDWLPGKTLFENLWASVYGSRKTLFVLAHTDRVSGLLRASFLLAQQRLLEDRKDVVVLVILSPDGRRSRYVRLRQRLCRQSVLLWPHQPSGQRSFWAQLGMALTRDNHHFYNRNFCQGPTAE

[2] = target: T2, Toll-like receptor (TLR7/TLR9) (Homo sapiens) (UniProt Q9NR96+Q9NYK1); experiment: Inhibition of TLR7/TLR9-mediated upregulation of PDL1 expression in aldrithiol-2-treated HIV1 MN-stimulated human PBMC at 100 uM after 20 hrs by flow cytometry
Outline: (§1)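 Human PBMC (1 × 10^6 cells/well) preincubated 1 h with 100 μM chloroquine or medium, then cultured 20 h at 37°C with AT-2 HIV-1 (500 ng/ml p24), 3M-011 (3.0 μM) or CpG A (4 μg/ml); PDL-1 on pDC read as MFI by flow cytometry.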

[3] = target: T1, Toll-like receptor 9 (Homo sapiens); experiment: Inhibition of TLR9-mediated upregulation of PDL1 expression in CpGA-stimulated human PBMC at 100 uM after 20 hrs by flow cytometry; outline: as §1
[4] = target: T2, Toll-like receptor (TLR7/TLR9) (Homo sapiens); experiment: Inhibition of TLR7/TLR9-mediated indoleamine 2,3-dioxygenase activation in aldrithiol-2-treated HIV1 Ada-stimulated human PBMC assessed as decrease in kynurenine to tryptophan level at 100 uM after 20 hrs by fluorometric assay; type: protein assay
Outline: (§2)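 PBMC (1 × 10^6/well) ± 100 μM chloroquine (1 h preincubation), stimulated 20 h with AT-2 HIV-1, 3M-011 or CpG A. Kynurenine in supernatant: 30% TCA, 50°C, 30 min, then Ehrlich's reagent, absorbance 490 nm. Tryptophan: 20% TCA, then TCA/formaldehyde/FeCl3 at 90°C for 2 h, fluorescence ex 360/em 460 nm. Duplicates, standard curves; reported as kynurenine/tryptophan ratio.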

[5] = target: T3, Toll-like receptor 7 (Homo sapiens) (UniProt Q9NYK1); experiment: Inhibition of TLR7-mediated IFN-alpha production in aldrithiol-2-treated HIV1 MN-stimulated human PBMC at 100 uM after 20 hrs by ELISA
T3 sequence (whole entry): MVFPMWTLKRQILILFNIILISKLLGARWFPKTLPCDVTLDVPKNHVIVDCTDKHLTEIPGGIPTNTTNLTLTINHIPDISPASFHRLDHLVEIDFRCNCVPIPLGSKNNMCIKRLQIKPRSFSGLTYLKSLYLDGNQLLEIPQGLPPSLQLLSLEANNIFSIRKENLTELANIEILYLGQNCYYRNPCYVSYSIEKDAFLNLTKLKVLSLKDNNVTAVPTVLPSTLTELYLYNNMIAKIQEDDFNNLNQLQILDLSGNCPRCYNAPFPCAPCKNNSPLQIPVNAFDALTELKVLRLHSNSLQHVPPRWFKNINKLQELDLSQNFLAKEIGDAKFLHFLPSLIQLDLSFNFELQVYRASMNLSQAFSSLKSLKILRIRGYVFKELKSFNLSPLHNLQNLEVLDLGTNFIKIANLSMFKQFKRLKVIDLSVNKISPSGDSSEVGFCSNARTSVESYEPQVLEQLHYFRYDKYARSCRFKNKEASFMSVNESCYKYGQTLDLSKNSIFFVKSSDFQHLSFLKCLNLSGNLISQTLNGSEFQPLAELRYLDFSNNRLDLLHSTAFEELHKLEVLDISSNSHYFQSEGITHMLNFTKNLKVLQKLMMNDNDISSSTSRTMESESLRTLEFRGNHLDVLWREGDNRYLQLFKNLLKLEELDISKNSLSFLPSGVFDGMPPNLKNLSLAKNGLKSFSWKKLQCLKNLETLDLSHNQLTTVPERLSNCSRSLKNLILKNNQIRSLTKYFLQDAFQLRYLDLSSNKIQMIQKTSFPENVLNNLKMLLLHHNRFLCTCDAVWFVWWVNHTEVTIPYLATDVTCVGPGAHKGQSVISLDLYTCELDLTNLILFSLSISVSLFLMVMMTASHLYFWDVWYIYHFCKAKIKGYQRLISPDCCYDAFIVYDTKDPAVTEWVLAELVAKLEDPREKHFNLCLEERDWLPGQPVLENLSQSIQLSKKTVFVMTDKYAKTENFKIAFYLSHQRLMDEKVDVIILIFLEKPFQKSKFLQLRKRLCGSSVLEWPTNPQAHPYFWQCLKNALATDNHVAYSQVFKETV

[6] = target: T4, TLR7 and TLR8 (Homo sapiens) (UniProt Q9NYK1+Q9NR97); experiment: Inhibition of TLR7/TLR8-mediated IFN-alpha production in 3M-011-stimulated human PBMC at 100 uM after 20 hrs by ELISA
[7] = target: T2, Toll-like receptor (TLR7/TLR9) (Homo sapiens); experiment: Inhibition of TLR7/TLR9-mediated indoleamine 2,3-dioxygenase activation in aldrithiol-2-treated HIV1 MN-stimulated human PBMC assessed as decrease in kynurenine to tryptophan level at 100 uM after 20 hrs by fluorometric assay; type: protein assay; outline: as §2
[8] = target: T3, Toll-like receptor 7 (Homo sapiens); experiment: Inhibition of TLR7-mediated upregulation of IRF7 expression in aldrithiol-2-treated HIV1 Ada-stimulated human PBMC at 100 uM after 20 hrs by flow cytometry
Outline: (§3)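 PBMC preincubated 1 h ± 100 μM chloroquine, stimulated 20 h with AT-2 HIV-1 Ada or MN (500 ng/ml p24); pDC gated Lin1− CD123+ HLA-DR+; surface CD86 (% cells), CD83 (% cells), or intracellular IRAK-4, IRF-7, IDO after Cytofix/Cytoperm with rabbit antibody plus PE anti-rabbit (MFI) by flow cytometry; microvesicle controls.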

[9] = target: T3, Toll-like receptor 7 (Homo sapiens); experiment: Inhibition of TLR7-mediated IFN-alpha production in aldrithiol-2-treated HIV1 Ada-stimulated human PBMC after 20 hrs by ELISA
[10] = target: T2, Toll-like receptor (TLR7/TLR9) (Homo sapiens); experiment: Inhibition of TLR7/TLR9-mediated maturation of aldrithiol-2-treated HIV1 Ada-stimulated human PBMC assessed as CD83 expressing cells at 100 uM after 20 hrs by flow cytometry; type: cell-based; design: scale not given: the % may be the effect or the level left; outline: as §3
[11] = target: T4, TLR7 and TLR8 (Homo sapiens); experiment: Inhibition of TLR7/TLR8-mediated indoleamine 2,3-dioxygenase activation in 3M-011-stimulated human PBMC assessed as decrease in kynurenine to tryptophan level at 100 uM after 20 hrs by ELISA; type: protein assay
[12] = target: T2, Toll-like receptor (TLR7/TLR9) (Homo sapiens); experiment: Inhibition of TLR7/TLR9-mediated upregulation of indoleamine 2,3-dioxygenase expression in aldrithiol-2-treated HIV1 MN-stimulated human PBMC at 100 uM after 20 hrs by flow cytometry; outline: as §3
[13] = target: T2, Toll-like receptor (TLR7/TLR9) (Homo sapiens); experiment: Inhibition of TLR7/TLR9-mediated upregulation of PDL1 expression in aldrithiol-2-treated HIV1 Ada-stimulated human PBMC at 100 uM after 20 hrs by flow cytometry; outline: as §1
[14] = target: T2, Toll-like receptor (TLR7/TLR9) (Homo sapiens); experiment: Inhibition of TLR7/TLR9-mediated upregulation of indoleamine 2,3-dioxygenase expression in aldrithiol-2-treated HIV1 Ada-stimulated human PBMC at 100 uM after 20 hrs by flow cytometry; outline: as §3
[15] = target: T2, Toll-like receptor (TLR7/TLR9) (Homo sapiens); experiment: Inhibition of TLR7/TLR9-mediated activation of aldrithiol-2-treated HIV1 MN-stimulated human PBMC assessed as CD86 expressing cells at 100 uM after 20 hrs by flow cytometry; type: cell-based; design: scale not given: the % may be the effect or the level left; outline: as §3
[16] = target: T2, Toll-like receptor (TLR7/TLR9) (Homo sapiens); experiment: Inhibition of TLR7/TLR9-mediated activation of aldrithiol-2-treated HIV1 Ada-stimulated human PBMC assessed as CD86 expressing cells at 100 uM after 20 hrs by flow cytometry; type: cell-based; design: scale not given: the % may be the effect or the level left; outline: as §3
[17] = target: T2, Toll-like receptor (TLR7/TLR9) (Homo sapiens); experiment: Inhibition of TLR7/TLR9-mediated activation of aldrithiol-2-treated HIV1 Ada-stimulated human PBMC assessed as CD38-MFI level in activated CD8-positive cells at 5 uM after 20 hrs by flow cytometry; type: cell-based
Outline: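 PBMC preincubated 1 h with 5 μM chloroquine, then stimulated with AT-2 HIV-1 Ada for 20 h; CD38 surface expression on gated CD3+ CD8+ T cells by flow cytometry, expressed as CD38 MFI.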

[18] = target: T2, Toll-like receptor (TLR7/TLR9) (Homo sapiens); experiment: Inhibition of TLR7/TLR9-mediated activation of exogenous rIFNalpha2A-stimulated human CD8-positive T cells assessed as […] at 5 uM after 20 hrs by flow cytometry; type: cell-based; details: T-cell
Outline: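 Bead-enriched CD8+ T cells (indirect negative isolation) preincubated 1 h with 5 μM chloroquine, then given 1,000 U/ml rIFN-α2a for 20 h; CD38 MFI on CD3+ CD8+ cells by flow cytometry; anti-IFN-αR 64G12 (10 μg/ml, 30 min pretreatment) used as comparator; n = 3 experiments.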

[19] = target: T3, Toll-like receptor 7 (Homo sapiens); experiment: Inhibition of TLR7-mediated upregulation of IRF7 expression in aldrithiol-2-treated HIV1 MN-stimulated human PBMC at 100 uM after 20 hrs by flow cytometry; outline: as §3
[20] = target: T3, Toll-like receptor 7 (Homo sapiens); experiment: Inhibition of TLR7-mediated IFN-alpha production in aldrithiol-2-treated HIV1 MN-stimulated human PBMC after 20 hrs by ELISA
[21] = target: T3, Toll-like receptor 7 (Homo sapiens); experiment: Inhibition of TLR7-mediated upregulation of IRAK4 expression in aldrithiol-2-treated HIV1 Ada-stimulated human PBMC at 100 uM after 20 hrs by flow cytometry; outline: as §3
[22] = target: T4, TLR7 and TLR8 (Homo sapiens); experiment: Inhibition of TLR7/TLR8-mediated upregulation of PDL1 expression in 3M-011-stimulated human PBMC at 100 uM after 20 hrs by flow cytometry; outline: as §1
[23] = target: T1, Toll-like receptor 9 (Homo sapiens); experiment: Inhibition of TLR9-mediated IFN-alpha production in CpGA-stimulated human PBMC at 100 uM after 20 hrs by ELISA
[24] = target: T3, Toll-like receptor 7 (Homo sapiens); experiment: Inhibition of TLR7-mediated upregulation of IRAK4 expression in aldrithiol-2-treated HIV1 MN-stimulated human PBMC at 100 uM after 20 hrs by flow cytometry; outline: as §3
[25] = target: T3, Toll-like receptor 7 (Homo sapiens); experiment: Inhibition of TLR7-mediated IFN-alpha production in aldrithiol-2-treated HIV1 Ada-stimulated human PBMC at 100 uM after 20 hrs by ELISA
[26] = target: T2, Toll-like receptor (TLR7/TLR9) (Homo sapiens); experiment: Inhibition of TLR7/TLR9-mediated maturation of aldrithiol-2-treated HIV1 MN-stimulated human PBMC assessed as CD83 expressing cells at 100 uM after 20 hrs by flow cytometry; type: cell-based; design: scale not given: the % may be the effect or the level left; outline: as §3

T4 sequence (Q9NR97 whole entry, looked up, one chain of several): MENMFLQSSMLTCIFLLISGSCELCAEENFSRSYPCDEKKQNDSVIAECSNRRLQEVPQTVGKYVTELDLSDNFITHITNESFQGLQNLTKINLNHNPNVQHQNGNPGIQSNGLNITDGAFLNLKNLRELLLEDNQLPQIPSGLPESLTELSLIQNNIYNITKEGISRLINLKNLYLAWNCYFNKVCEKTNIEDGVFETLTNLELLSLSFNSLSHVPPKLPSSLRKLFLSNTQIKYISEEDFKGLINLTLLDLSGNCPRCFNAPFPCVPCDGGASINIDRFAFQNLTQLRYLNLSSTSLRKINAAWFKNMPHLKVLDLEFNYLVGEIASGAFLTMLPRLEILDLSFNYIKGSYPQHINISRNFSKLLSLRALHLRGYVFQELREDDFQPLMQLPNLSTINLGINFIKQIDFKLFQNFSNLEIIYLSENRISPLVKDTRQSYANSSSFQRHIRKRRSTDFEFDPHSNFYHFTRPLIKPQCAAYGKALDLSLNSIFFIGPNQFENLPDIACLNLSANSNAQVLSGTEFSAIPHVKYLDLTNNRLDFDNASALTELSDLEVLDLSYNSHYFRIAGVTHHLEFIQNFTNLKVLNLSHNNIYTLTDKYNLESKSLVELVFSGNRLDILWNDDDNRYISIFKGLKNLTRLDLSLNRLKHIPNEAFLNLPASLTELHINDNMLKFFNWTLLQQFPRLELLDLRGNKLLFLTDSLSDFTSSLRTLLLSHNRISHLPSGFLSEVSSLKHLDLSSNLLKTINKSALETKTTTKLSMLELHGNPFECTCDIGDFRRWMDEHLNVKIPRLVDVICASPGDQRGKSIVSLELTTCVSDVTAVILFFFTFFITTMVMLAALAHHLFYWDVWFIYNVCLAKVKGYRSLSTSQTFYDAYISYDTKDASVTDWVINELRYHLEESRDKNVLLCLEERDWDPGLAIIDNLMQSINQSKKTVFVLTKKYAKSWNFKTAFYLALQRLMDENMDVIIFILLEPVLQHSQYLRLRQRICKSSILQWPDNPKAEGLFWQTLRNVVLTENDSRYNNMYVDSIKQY

- inhibition [1]: Active
- inhibition [2]: Active
- inhibition [3]: Active
- inhibition [4]: Active
- inhibition [5]: Active
- inhibition [6]: Active
- inhibition [7]: Active
- inhibition [8]: Active
- inhibition [9]: Dose-dependent effect
- Activity [10]: 12.6%
- inhibition [11]: Active
- inhibition [12]: Active
- inhibition [13]: Active
- inhibition [14]: Active
- Activity [15]: 8.2%
- Activity [16]: 11.1%
- inhibition [17]: 23.4%
- inhibition [18]: inactive
- inhibition [19]: Active
- inhibition [20]: Dose-dependent effect
- inhibition [21]: Active
- inhibition [22]: Active
- inhibition [23]: Active
- inhibition [24]: Active
- inhibition [25]: Active
- Activity [26]: 14.3%
Compound: CCN(CC)CCCC(C)Nc1ccnc2cc(Cl)ccc12 (stereo unspecified)

From ChEMBL document CHEMBL1240368, “Chloroquine modulates HIV-1-induced plasmacytoid dendritic cell alpha interferon: implication for T-cell activation” (Antimicrob Agents Chemother, 2010)
